The source of these data is ChEMBL document CHEMBL1127543, “Dual angiotensin converting enzyme/thromboxane synthase inhibitors” (J Med Chem, 1994).

Test [1] has as its system Rattus norvegicus. The test is described as follows: Antihypertensive activity was measured in spontaneously hypertensive rat (SHR) by measuring the blood pressure on interarterial administration at dose of 1 mg/kg after 4 h. It is filed as functional, Artery. In short, it runs like this:
(§1)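 Conscious, fully ambulatory SHR (250–280 g) were fitted with an arterial catheter led through an infusion swivel inside a protective spring. After 24 h recovery from surgery, rats were housed singly. Mean arterial pressure was recorded continuously after dosing over a 6-h period, with later readings up to 24 h. Rats had chow and tap water freely under a 12-h light cycle.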

In another test the target is T1, Thromboxane-A synthase (Homo sapiens, UniProt P24557).
T1 sequence (P24557 whole entry): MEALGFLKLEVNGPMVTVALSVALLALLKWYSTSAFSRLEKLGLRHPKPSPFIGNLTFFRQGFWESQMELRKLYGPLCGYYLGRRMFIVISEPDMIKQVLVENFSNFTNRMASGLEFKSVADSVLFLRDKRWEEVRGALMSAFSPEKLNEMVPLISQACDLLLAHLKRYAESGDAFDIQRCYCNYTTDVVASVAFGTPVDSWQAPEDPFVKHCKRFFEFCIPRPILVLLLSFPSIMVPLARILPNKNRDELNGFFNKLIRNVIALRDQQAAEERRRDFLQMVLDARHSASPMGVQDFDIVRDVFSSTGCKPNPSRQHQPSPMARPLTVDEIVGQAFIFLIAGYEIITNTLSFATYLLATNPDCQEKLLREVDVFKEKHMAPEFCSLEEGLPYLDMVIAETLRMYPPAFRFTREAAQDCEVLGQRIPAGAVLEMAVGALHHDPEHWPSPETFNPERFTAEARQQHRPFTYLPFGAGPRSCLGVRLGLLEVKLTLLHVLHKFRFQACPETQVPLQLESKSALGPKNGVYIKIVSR
Nature of the test: Tested for 50% inhibition of thromboxane synthase (TxS) in human platelets (in vitro). In short, it runs like this:
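IC50 was obtained graphically from a range of compound concentrations within the linear range of the assay. Determinations were made in duplicate and repeated once.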

Test [2] concerns Rattus norvegicus. Nature of the test: Antihypertensive activity was measured in spontaneously hypertensive rat (SHR) by measuring the maximum blood pressure when administered orally at dose of 10 mg/kg after 4 h. It is filed as functional. The following applies: route oral. In short, it runs like this:
as §1

Test [3] concerns Rattus norvegicus. The test is described as follows: Tested for percent inhibition of maximum angiotensin I (AI) pressor response in rats on oral administration of 300 mg/kg after 4 hr. It is filed as functional. In short, it runs like this:
(§2)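 Conscious catheterized SHR were prepared as for blood pressure recording. At set times after dosing, angiotensin I was injected intraarterially in 0.5 mL. The rise in arterial pressure was recorded and expressed as percent inhibition of the angiotensin I pressor response.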

For test [4], the system named is Rattus norvegicus. The test is described as follows: Antihypertensive activity was measured in spontaneously hypertensive rat (SHR) by measuring the blood pressure after 24 hours on interarterial administration at dose of 1 mg/kg; Not significant. The following applies: Artery. On the set-up: dose 1 mg/kg. It is filed as functional, organism-based. In short, it runs like this:
as §1

Test [5] relates to Rattus norvegicus. The test is described as follows: Tested for percent inhibition of maximum angiotensin I (AI) pressor response in rats on oral administration of 300 mg/kg after 2 hr. It is filed as functional. In short, it runs like this:
as §2

Test [6] has as its target T2, Angiotensin-converting enzyme (Oryctolagus cuniculus, UniProt P12822).
T2 sequence (P12822 whole entry): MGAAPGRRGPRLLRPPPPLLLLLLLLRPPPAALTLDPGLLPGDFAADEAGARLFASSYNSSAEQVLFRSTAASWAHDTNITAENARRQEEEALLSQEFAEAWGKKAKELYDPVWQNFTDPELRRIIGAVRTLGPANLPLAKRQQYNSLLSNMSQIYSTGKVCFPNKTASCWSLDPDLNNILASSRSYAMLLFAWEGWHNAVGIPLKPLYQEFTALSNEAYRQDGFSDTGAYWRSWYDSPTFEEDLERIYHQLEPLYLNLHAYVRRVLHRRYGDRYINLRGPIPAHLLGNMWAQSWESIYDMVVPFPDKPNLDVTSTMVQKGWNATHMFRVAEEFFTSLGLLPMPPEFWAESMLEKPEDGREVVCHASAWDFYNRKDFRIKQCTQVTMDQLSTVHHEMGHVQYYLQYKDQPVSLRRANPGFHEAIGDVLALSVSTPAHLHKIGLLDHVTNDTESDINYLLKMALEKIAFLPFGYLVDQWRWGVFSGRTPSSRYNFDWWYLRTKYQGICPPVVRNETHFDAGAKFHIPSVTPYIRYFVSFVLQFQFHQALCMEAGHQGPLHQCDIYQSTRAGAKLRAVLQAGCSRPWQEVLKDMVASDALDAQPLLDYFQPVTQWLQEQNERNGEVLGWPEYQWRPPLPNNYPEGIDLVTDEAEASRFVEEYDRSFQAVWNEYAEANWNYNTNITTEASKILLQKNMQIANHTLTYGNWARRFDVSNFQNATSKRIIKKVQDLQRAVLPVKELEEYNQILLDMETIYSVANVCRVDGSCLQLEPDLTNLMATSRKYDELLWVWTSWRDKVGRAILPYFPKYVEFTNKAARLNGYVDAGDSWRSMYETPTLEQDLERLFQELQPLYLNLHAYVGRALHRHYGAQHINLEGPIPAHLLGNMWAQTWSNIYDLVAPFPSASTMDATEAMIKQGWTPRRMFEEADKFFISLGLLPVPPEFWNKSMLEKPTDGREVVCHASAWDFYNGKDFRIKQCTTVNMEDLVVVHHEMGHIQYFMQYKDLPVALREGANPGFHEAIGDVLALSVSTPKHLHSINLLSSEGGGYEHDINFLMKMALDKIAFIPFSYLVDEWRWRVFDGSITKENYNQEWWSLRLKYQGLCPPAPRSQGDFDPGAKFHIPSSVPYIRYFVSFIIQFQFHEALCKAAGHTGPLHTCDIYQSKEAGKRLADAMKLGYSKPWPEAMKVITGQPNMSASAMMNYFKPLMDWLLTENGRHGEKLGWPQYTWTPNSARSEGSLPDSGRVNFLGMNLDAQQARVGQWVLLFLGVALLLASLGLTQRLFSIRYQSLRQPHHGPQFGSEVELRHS
The test is described as follows: Tested for 50% inhibition of Angiotensin converting enzyme(ACE) obtained from rabbit lung (in vitro). In short, it runs like this:
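ACE was partially purified from rabbit lung and incubated with the synthetic substrate Hip-His-Leu. The hippuric acid product was measured spectrophotometrically. IC50 was read graphically from a range of inhibitor concentrations within the assay's linear range. Each determination was done in duplicate and repeated once.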

The species entered for test [7] is Rattus norvegicus. The settings on record: 10 mg/kg.

Calls of active or inactive are those of the source. The rule behind the calls is not given here.

By IC50 is commonly meant the concentration at which inhibition is half-maximal. The term inhibition in vivo denotes the drop in the measured response relative to a control, in per cent. A lower inhibition in vivo goes with a response near the control. Turning to `Cn1c(-c2cccnc2)c(CCCCCC(=O)N2CCC(NCCCC[C@H](N[C@@H]3CCc4ccccc4N(CC(=O)[O-])C3=O)C(=O)[O-])CC2)c2cc(Cl)ccc21.[Na+].[Na+]`, the “Max delta BP” value was -24 mmHg in the test on Rattus norvegicus [1] and -35 mmHg in the test on Rattus norvegicus [2]. Besides, the IC50 against Thromboxane-A synthase amounted to 20 nM; in test [6] it was 12 nM. The inhibition in vivo at 300 mg/kg in the test with Rattus norvegicus [3] is 51%; in the test with Rattus norvegicus [5], 76%. In addition, the Delta blood pressure entry in the test with Rattus norvegicus [4] and in the test filed under Rattus norvegicus [7] was “inactive” throughout.
